Compounds with a hit are over-represented: about 2.9% of the library has one in this group of screens.
Apaf1 inhib – human Apaf-1 inhibition. O14727. reconstituted apoptosome caspase-3 activity, DEVD-Rh110 fluorescence. inhibition, % at 20 µM. hit rate 0.71% among 330,000. AID 489030; active means inhibition of at least 40% at 20 µM;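 further: plate controls were DMSO wells for no effect and DEVD-CHO caspase inhibitor wells for full effect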
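Assay system: Apoptosome proteins | Medium: pH 7.5 Hepes buffer with CHAPS, BSA, DTT | Also added: Cytochrome c and DEVD-Rh110 substrate | Times: 30 min plus 50 min, RT | Detection: Rhodamine 110 fluorescence at Ex 480/Em 540 nm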
SENP8 block-1 – blocks the human protease SENP8. hit rate 1.2% among 330,000. purified SENP8, Z-RLRGG-aminoluciferin cleavage, luminescence. inhibition, % at 10 µM; in the data active means inhibition above about 50%
Target sequence (Q96LD8 whole entry, looked up): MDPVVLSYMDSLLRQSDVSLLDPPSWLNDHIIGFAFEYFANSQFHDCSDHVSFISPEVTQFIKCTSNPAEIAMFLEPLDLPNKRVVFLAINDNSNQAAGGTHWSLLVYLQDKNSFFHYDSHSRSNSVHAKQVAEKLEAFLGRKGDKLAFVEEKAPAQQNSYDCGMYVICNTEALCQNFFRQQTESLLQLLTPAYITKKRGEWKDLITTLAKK
SENP7 block – inhibitors of human SENP7 protease. Q9BQF6. recombinant SENP7, Z-RLRGG-aminoluciferin luminescence, 40 min. inhibition, % at 5 µM. hit rate 1.5% among 330,000. AID 434973;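 active means inhibition above about 50% at the single test dose, limit read from the data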;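 further: plate controls were DMSO with enzyme for no effect and no enzyme buffer wells for full effect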
Target sequence (Q9BQF6 706-1050 limits assumed): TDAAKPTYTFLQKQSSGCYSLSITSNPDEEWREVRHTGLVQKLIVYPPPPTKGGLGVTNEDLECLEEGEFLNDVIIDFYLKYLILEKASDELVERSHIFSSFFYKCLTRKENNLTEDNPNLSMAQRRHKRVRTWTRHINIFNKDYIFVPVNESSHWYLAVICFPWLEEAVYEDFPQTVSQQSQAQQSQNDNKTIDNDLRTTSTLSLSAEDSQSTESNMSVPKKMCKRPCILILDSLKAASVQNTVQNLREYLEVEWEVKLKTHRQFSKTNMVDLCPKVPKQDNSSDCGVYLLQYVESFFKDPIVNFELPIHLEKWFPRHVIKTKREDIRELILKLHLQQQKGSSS
SENP8 block-2 – SENP8 (human) protease inhibition; Q96LD8; recombinant SENP8, Nedd8 substrate fluorescence; inhibition, % at 20 µM; hit rate 0.64% among 360,000; AID 602440; in the data active means inhibition mostly above about 40%, no sharp cut-off; inactive means mostly below about 27%
SENP1 FRET inh – blocks the human SENP1 SUMO protease catalytic domain; Q9P0U3; recombinant SENP1 catalytic domain, CyPet-SUMO1-YPet FRET cleavage; inhibition, % at 10 µM; hit rate 0.21% among 360,000; AID 624204;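 active means inhibition at least 30% at 10 µM, raw YFP signal under a set limit, fluorescence ratio 0.5 to 1.5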;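 further: 0% = enzyme with DMSO and 100% = no enzyme wells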
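Material: hSENP1 catalytic domain, recombinant; medium: Tris pH 8 with BME, BSA, NP40 and catalase; compound: single concentration of 10 µM compound, 0.5% DMSO final; technique: FRET read of cyan and yellow fluorescence; timing: 50 min enzyme reaction, room temperature, light-protected; reagent: SFCypet-SUMO1-SFYpet substrate at 25 nM; control set: no-enzyme low, enzyme-DMSO high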
SENP6 inh – inhibitors of human SENP6 protease; AID 2599; Q9GZR1; hit rate 1.8% among 330,000; Recombinant SENP6 catalytic domain, aminoluciferin luminescence; inhibition, % at 10 µM;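 active means inhibition above about 50% at the single tested dose, limit read from the data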;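 further: plate controls were DMSO wells with enzyme for no effect and DMSO wells lacking enzyme for full effect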
* marks the source's active call; other numbers are inactive results; x = no result shown.

SMILES	Apaf1 inhib	SENP8 block-1	SENP7 block	SENP8 block-2	SENP1 FRET inh	SENP6 inh
O=C(CCCN1C(=O)/C(=C\c2ccccc2)SC1=S)Nc1ccc(O)cc1C(=O)O	15.7	0.3	-12.3	17.0	4.2	18.6
COc1ccc(NC(=O)CCl)cn1	67.2*	25.5	20.0	x	x	49.1
COC(=O)c1ccc(Cn2cc([N+](=O)[O-])cn2)cc1	-2.5	-3.8	7.5	2.5	0.3	-8.5
CC(C(=O)Nc1ccc(O)cc1C(=O)O)N1C(=O)/C(=C\c2cccs2)SC1=S (centres undefined)	17.1	17.9	0.6	61.5*	-0.6	34.4
CN(Cc1ccccc1)C(=O)c1ccc(NC(=O)Cc2ccc(NC(=O)C3CCCN(C(=O)C4CC4)C3)cc2)cc1 (centres undefined)	x	x	x	7.6	1.5	x
COc1ccccc1N=Cc1c(C)c(C#N)c2[nH]c3ccccc3n2c1=O	-12.3	0.7	2.2	-408.1	-35.8	15.3
COc1cccc(/C=C2\SC(=S)N(CCCC(=O)N3CCCC3)C2=O)c1	21.9	48.2	64.8*	11.5	0.6	78.1*
COc1cccc(/C=N/N=C(\N)c2nonc2N)c1O	-9.3	14.8	78.3*	17.8	2.2	21.3
CC1CCCN(c2ccc(/C=C(\C#N)c3nn(-c4ccccc4)c(N)c3C#N)cc2[N+](=O)[O-])C1 (centres undefined)	-0.3	6.6	7.3	47.4*	1.3	1.7
CC(=O)Nc1cc(C)ns1	x	x	x	3.3	1.7	x
COc1cccc(/C=N/Nc2nc(C)cc(=O)[nH]2)c1OC	2.1	-9.7	-3.5	-61.0	2.3	-23.3
CSc1nc2sc3c(c2c(=O)n1C)CCC3	6.4	-23.1	3.3	19.0	2.1	-16.0
Cn1cc(C(=O)Nc2ccc(F)c(Cl)c2)cn1	-7.3	-9.5	-12.0	12.7	2.7	-10.6
NC(N)=Nc1cc2ccccc2c2ccccc12	76.8*	23.5	23.1	x	x	42.5
CCc1nc2ccc(C(=O)N3CCN(C(C)=O)CC3)cn2c1N(C=O)Cc1ccc(OC)cc1	x	x	x	-6.7	0.6	x
COc1ccccc1CNC(=O)[C@H](C)NC(=O)C1CCN(C(=O)[C@@H](N)CCSC)CC1	-10.1	9.0	-1.7	26.5	1.3	3.2
O=C(N/N=C\c1ccc(Oc2ccccc2)cc1)c1csnn1	7.9	71.4*	76.7*	-0.2	1.8	74.9*
Cn1c(=O)c2nc(NCc3ccccc3)sc2n(C)c1=O	x	x	x	9.4	-0.3	x
O=C1c2ccccc2C(=O)C1c1ccccn1	-5.0	17.8	46.3	21.4	0.6	45.3
CN1C(=O)[C@H]2[C@@H](c3ccc(C(F)(F)F)cc3)N[C@]3(CCCN(Cc4ccco4)C3=O)[C@H]2C1=O	x	x	x	-19.2	1.9	x
C#CCOCCOCCOCCNc1nc(N2CCN(C(=O)CCCCCCCCCCNC(=O)[C@H](CO)n3cc(CCCSC)nn3)CC2)nc(N2CCN(C(=O)CCCCCCCCCCNC(=O)[C@H](CCCN=C(N)N)n3cc(C[C@@H](C)CC)nn3)CC2)n1	45.1*	-8.3	1.0	17.3	-0.4	-60.5
O=C(/C=C/c1ccccc1)c1ccccn1	15.2	3.1	-6.1	-39.4	-24.2	34.3
O=C(N=C1c2ccccc2CN1c1ccc(F)c(Cl)c1)c1cccnc1Cl	22.0	62.1*	60.7*	x	x	65.6*
Cc1ccc(C)c(NC(=O)CN(C)C(=O)c2ccc(COc3ccccc3)cc2)c1	x	x	x	15.5	-0.9	x
C#CCOCCOCCOCCNc1nc(N2CCN(C(=O)CCCCCCCCCCNC(=O)[C@H]([C@@H](C)CC)n3cc(CCCCN=C(N)N)nn3)CC2)nc(N2CCN(C(=O)CCCCCCCCCCNC(=O)[C@H](CO)n3cc(CCCCCN)nn3)CC2)n1	85.1*	-5.6	6.7	23.5	-2.6	-32.2
SMILES	Apaf1 inhib	SENP8 block-1	SENP7 block	SENP8 block-2	SENP1 FRET inh	SENP6 inh
COc1cc(NC(=O)CCc2c(C)[nH]c(=O)c(C#N)c2C)cc(OC)c1	-3.4	2.6	4.4	-83.8	1.1	8.7
O=C(O)c1ccc(-c2nc3ccccc3[nH]2)cc1	1.3	62.5*	73.0*	-447.8	-0.1	75.1*
CCOc1ccc(NC(=O)c2nsc(Cl)c2Cl)cc1	0.0	18.1	34.8	27.3	1.2	-33.5
CC1CCN(c2cc(N3CCC(C)CC3)c([N+](=O)[O-])cc2/C=C(\C#N)c2nn(-c3ccccc3)c(N)c2C#N)CC1	17.6	2.7	11.9	59.7*	9.1	8.9
CC1=NN(c2ccc(Cl)cc2)C(=O)C1C(c1cccc(O)c1)c1c(C)[nH]n(-c2ccc(Cl)cc2)c1=O (centres undefined)	85.0*	12.3	41.3	23.1	1.4	46.6
CC(=O)NN1C(=O)/C(=C/c2ccc(Br)o2)SC1=S	-4.2	-5.5	-5.9	44.4*	42.8*	-1.3
C#Cc1cccc(NC(=O)c2ccc(Cl)cc2Cl)c1	11.8	61.9*	73.6*	10.8	0.1	72.9*
NC(N)=N/N=C/c1ccc(OCc2ccccc2Cl)cc1	42.9*	-19.4	-8.1	9.8	1.4	-24.5
COCCNc1nc(Oc2cccc3ccccc23)c2sccc2n1	x	x	x	-78.2	0.8	x
COc1ccc(NS(=O)(=O)c2cc([N+](=O)[O-])ccc2N/N=C\c2c(C)[nH]c3ccccc23)cc1	21.3	16.4	3.9	46.9*	12.0	-0.8
CC(O)(c1cccc(F)c1)c1nc(-c2cccc3cccnc23)cs1 (centres undefined)	x	x	x	-170.0	0.4	x
O=C(c1cc(-c2ccco2)on1)N1CCOCC1	-13.3	9.8	4.7	9.8	-1.4	5.2
Nc1ccc(OCc2ccco2)cc1	-26.5	1.9	54.4*	19.3	-0.3	1.8
C#CCOCCOCCOCCNc1nc(N2CCN(C(=O)[C@H]([C@@H](C)CC)n3cc([C@@H](N)CO)nn3)CC2)nc(N2CCN(C(=O)[C@H](Cc3cc4ccccc4[nH]3)n3cc([C@@H](N)Cc4ccc(O)cc4)nn3)CC2)n1	56.6*	-11.6	-7.5	x	x	-20.1
NC(=O)[C@@H]1CCCNc2c(I)cc([N+](=O)[O-])cc2C(=O)N[C@@H](CCCN=C(N)N)C(=O)N[C@@H](CCCN=C(N)N)C(=O)N1	40.8*	15.4	-3.0	x	x	2.0
O=C(/C(=N/N=C/c1ccc(O)c(O)c1O)c1ccccc1)c1ccccc1	4.9	3.1	-0.1	29.9	2.0	7.7
O=C1C(Nc2ccccc2)=C(NS(=O)(=O)c2ccccc2)C(=O)c2ccccc21	25.1	9.1	8.8	38.8	0.2	13.7
COc1cccc(NC(=S)/C(=C(\[O-])c2ccc(C)c([N+](=O)[O-])c2)[n+]2ccccc2)c1	34.4	8.7	2.6	39.4*	-38.0	47.4
Clc1c(CSc2nc3ccccc3o2)nc2sccn12	-18.4	26.1	22.4	10.9	-1.5	42.3
Cc1cccc(NC(=S)NNC(=O)c2ccccc2OC(F)F)c1	-1.3	5.5	15.8	3.7	2.1	21.2
O=C(Nc1ccccc1)O[C@@H]1C[C@H]2CCC(=O)N3CC[C@@H](C1)[C@@H]23	6.4	54.6*	59.8*	x	x	56.4*
CC(C)(C)C(C(=O)Oc1ccccc1)c1ccccc1 (centres undefined)	-2.0	-2.9	-3.2	18.8	1.9	-9.7
Cn1c(/C=C/c2ccccc2[N+](=O)[O-])nc2ccccc2c1=O	0.2	-4.3	-1.6	8.0	0.0	-9.7
Cc1ccn2cc(-c3ccc(O)c(O)c3)nc2c1	-0.4	55.8*	67.0*	-279.5	3.9	67.4*

Screening data as filed in PubChem BioAssay.
